In ChEMBL document CHEMBL1275343, “A diverse series of substituted benzenesulfonamides as aldose reductase inhibitors with antioxidant activity: design, synthesis, and in vitro activity” (J Med Chem, 2010):

How the values were obtained:
[1] = Antioxidant activity in L-alpha-phosphatidylcholine dioleoyl liposome assessed as inhibition of AAPH-induced lipid peroxidation by LOOH assay; type: functional
Outline: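 Unilamellar DOPC liposomes (0.8 mM) peroxidized by aqueous-phase peroxyl radicals from thermal decomposition of AAPH; Trolox standard; lipid hydroperoxide (LOOH) quantified against a calibration curve.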

[2] = test system: Radical scavenging activity; assay: Antioxidant activity assessed as DPPH radical scavenging activity after 270 mins by least-square analysis; type: functional
[3] = test system: Radical scavenging activity; assay: Antioxidant activity assessed as ratio of IC50 for DPPH radical scavenging activity to concentration of DPPH; type: functional
[4] = DPPH radical scavenging activity assessed as initial rate of interaction at 0.2 mM; type: functional
Outline: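 Equimolar compound and DPPH (0.2 mM each) in ethanol; initial rate estimated from the roughly linear absorbance decrease over the first 30 s. Triplicate.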

[5] = organism: Rattus norvegicus; assay: Selectivity ratio of IC50 for Fischer-344 rat kidney AK1A1 to IC50 for Fischer-344 rat lens ALR2; type: tissue-based; settings: Lens of camera-type eye
[6] = biological target: T1, Aldo-keto reductase family 1 member A1 (Rattus norvegicus, UniProt P51635); assay: Inhibition of Fischer-344 rat kidney AK1A1
T1 sequence (P51635 whole entry): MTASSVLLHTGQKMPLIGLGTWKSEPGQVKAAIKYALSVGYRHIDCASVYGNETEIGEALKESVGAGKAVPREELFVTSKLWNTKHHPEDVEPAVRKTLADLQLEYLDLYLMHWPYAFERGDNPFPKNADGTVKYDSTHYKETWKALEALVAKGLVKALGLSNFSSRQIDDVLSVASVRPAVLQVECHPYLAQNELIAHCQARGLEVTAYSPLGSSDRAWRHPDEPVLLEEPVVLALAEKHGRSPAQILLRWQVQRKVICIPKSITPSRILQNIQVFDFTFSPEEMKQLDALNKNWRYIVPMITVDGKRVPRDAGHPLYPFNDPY

[7] = organism: Rattus norvegicus; assay: Selectivity ratio of inhibition of Fischer-344 rat lens ALR2sto inhibition of Fischer-344 rat kidney AK1A1 at 100 uM; type: tissue-based; settings: Lens of camera-type eye
Outline: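 Ratio of % inhibition of rat lens ALR2 to % inhibition of rat kidney ALR1, each measured at 100 μM compound.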

[8] = biological target: T2, Aldo-keto reductase family 1 member A1 (Rattus norvegicus) (UniProt P51635); assay: Inhibition of Fischer-344 rat kidney AK1A1 at 100 uM
T2 sequence (whole entry): T1 sequence (P51635 whole entry)

[9] = biological target: Aldo-keto reductase family 1 member B1 (Rattus norvegicus) (UniProt P07943); assay: Inhibition of Fischer-344 rat lens ALR2 at 100 uM; type: tissue-based; settings: Lens of camera-type eye
[10] = biological target: Aldo-keto reductase family 1 member B1 (Rattus norvegicus, UniProt P07943); assay: Inhibition of Fischer-344 rat lens ALR2 by least-square analysis; type: tissue-based, Lens of camera-type eye
Outline: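 Lenses from Fischer-344 rats of both sexes as ALR2 source; NADPH oxidation followed spectrophotometrically. Five concentrations, IC50 by least-squares of linear portion of log(dose)-response curves (0.889<r²<0.994); triplicate.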

[11] = biological target: T3, Aldo-keto reductase family 1 member A1 (Homo sapiens, UniProt P14550); assay: Inhibition of AK1A1
T3 sequence (P14550 whole entry): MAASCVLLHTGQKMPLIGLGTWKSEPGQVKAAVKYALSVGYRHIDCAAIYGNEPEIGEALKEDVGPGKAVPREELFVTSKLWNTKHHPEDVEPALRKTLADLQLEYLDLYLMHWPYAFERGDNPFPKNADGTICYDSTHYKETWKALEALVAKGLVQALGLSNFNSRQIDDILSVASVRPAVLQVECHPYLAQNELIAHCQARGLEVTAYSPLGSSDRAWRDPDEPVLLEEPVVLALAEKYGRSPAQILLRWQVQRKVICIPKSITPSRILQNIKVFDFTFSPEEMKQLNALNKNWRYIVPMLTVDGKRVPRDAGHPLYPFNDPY

| Structure (SMILES) | IC50 [1] | IC50 [2] | IC50 [6] | inhibition [8] | inhibition [9] | IC50 [10] | IC50 [11] | Ratio [3] | Activity [4] | Ratio IC50 [5] | Selectivity ratio [7] |
| --- | --- | --- | --- | --- | --- | --- | --- | --- | --- | --- | --- |
| Nc1ccc(S(=O)(=O)N(Cc2ccc(Br)cc2F)c2cc(F)c(O)c(F)c2)cc1 | 73.1 µM | 61.9 µM | 0.323 µM | 95.3% | 87.4% | 0.397 µM |  | 0.31 | 0.977 s⁻¹ | 0.81 |  |
| O=S(=O)(Nc1cc(F)c(O)c(F)c1)c1ccc(-n2cccc2)cc1 | 97.1 µM | 48.6 µM | 281 µM | 41.7% | 61.1% | 57.1 µM |  | 0.24 | 0.489 s⁻¹ | 4.92 |  |
| CS(=O)(=O)NC(=O)CNS(=O)(=O)c1ccccc1 |  |  |  | 12.2% | 32.9% |  |  |  |  |  | 2.69 |
| O=C1NOC[C@H]1NS(=O)(=O)c1ccccc1 |  |  |  | 22.4% | 25.7% |  |  |  |  |  | 1.15 |
| O=S(=O)(NCc1nnn[nH]1)c1ccccc1 |  |  |  | 19.9% | 23.8% |  |  |  |  |  | 1.2 |
| O=C(O)CNS(=O)(=O)c1ccccc1 |  |  |  | 30.5% | 51.7% | 86.7 µM |  |  |  |  | 1.69 |
| O=[N+]([O-])c1ccc(S(=O)(=O)N(Cc2ccc(Br)cc2F)c2cc(F)c(O)c(F)c2)cc1 | 61.8 µM | 61.5 µM | 15.4 µM | 69.8% | 75.1% | 9 µM |  | 0.31 | 0.974 s⁻¹ | 1.71 |  |
| O=S(=O)(Nc1nnn[nH]1)c1ccccc1 |  |  |  | 21.7% | 44.8% |  |  |  |  |  | 2.06 |
| O=C1NOC[C@@H]1NS(=O)(=O)c1ccccc1 |  |  |  | 2.67% | 48.9% | 71.2 µM |  |  |  |  | 18.3 |

The next lines start with results.

| IC50 [1] | IC50 [2] | IC50 [6] | inhibition [8] | inhibition [9] | IC50 [10] | IC50 [11] | Structure (SMILES) | Ratio [3] | Activity [4] | Ratio IC50 [5] | Selectivity ratio [7] |
| --- | --- | --- | --- | --- | --- | --- | --- | --- | --- | --- | --- |
| 93.5 µM | 37 µM |  |  |  |  |  | Cc1c(C)c2c(c(C)c1O)CCC(C)(C(=O)O)O2 (centres undefined) [TROLOX] | 0.19 | 1.81 s⁻¹ |  |  |
| 95.9 µM | 49 µM | 19.6 µM | 79.2% | 71.3% |  |  | O=S(=O)(Nc1cc(F)c(O)c(F)c1)c1ccccc1 | 0.25 | 0.498 s⁻¹ | 0.6 | 0.89 |
| 81.7 µM | 51.6 µM | 25.5 µM | 68.5% | 63.6% | 37.8 µM |  | CCNC(=O)Nc1ccc(S(=O)(=O)Nc2cc(F)c(O)c(F)c2)cc1 | 0.28 | 0.859 s⁻¹ | 0.67 |  |
| 139 µM | 63.2 µM | 9.7 µM | 93.8% | 65.1% | 28.1 µM |  | O=S(=O)(c1ccccc1)N(c1cc(F)c(O)c(F)c1)S(=O)(=O)c1ccccc1 | 0.32 | 0.967 s⁻¹ | 0.35 |  |
| 70.7 µM | 56.9 µM | 12.4 µM | 71.7% | 77.9% | 12 µM |  | COc1ccc(C(=O)Nc2ccc(S(=O)(=O)Nc3cc(F)c(O)c(F)c3)cc2)cc1 | 0.26 | 0.995 s⁻¹ | 1.03 |  |
| 68.6 µM | 49.7 µM | 6.9 µM | 81.1% | 87.7% | 7.9 µM |  | O=C(Nc1ccc(S(=O)(=O)Nc2cc(F)c(O)c(F)c2)cc1)c1ccccc1 | 0.25 | 0.817 s⁻¹ | 0.87 |  |
| 45.7 µM | 54.8 µM | 133 µM | 55.7% | 63.9% |  |  | O=[N+]([O-])c1ccc(S(=O)(=O)Nc2cc(F)c(O)c(F)c2)cc1 | 0.27 | 0.465 s⁻¹ | 2.99 |  |
| 48.1 µM | 44.7 µM | 10.3 µM | 85.4% | 84.1% |  |  | Nc1ccc(S(=O)(=O)Nc2cc(F)c(O)c(F)c2)cc1 | 0.22 | 0.777 s⁻¹ | 0.73 |  |
| 66 µM | 45.1 µM | 105 µM | 50.6% | 55.8% | 91.5 µM |  | O=S(=O)(Nc1cc(F)c(O)c(F)c1)c1ccc(C(F)(F)F)cc1 | 0.23 | 0.49 s⁻¹ | 1.15 |  |
|  |  |  |  |  |  | 50.1 µM | CCCC(CCC)C(=O)O [VALPROIC ACID] |  |  |  |  |
| 66 µM | 60.9 µM | 11.9 µM | 69.2% | 74.6% | 5.7 µM |  | O=S(=O)(c1ccccc1)N(Cc1ccc(Br)cc1F)c1cc(F)c(O)c(F)c1 | 0.3 | 1 s⁻¹ | 2.09 |  |
| 55.1 µM | 45.2 µM | 23.8 µM | 83% | 79.5% |  |  | COc1ccc(S(=O)(=O)Nc2cc(F)c(O)c(F)c2)cc1 | 0.23 | 0.661 s⁻¹ | 1.54 |  |
